A selection: hits, their analogues and other compounds. The true share with any hit is near 1.9%.
TDP2 absorb – blocks human TDP2 phosphodiesterase activity | O95551 | recombinant TDP2, T5PNP hydrolysis, p-nitrophenol absorbance 415 nm | inhibition, % at 12.8 µM | 0.34% of 370,000 active | AID 720702;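 active = inhibition above the mean of all tested compounds plus 3 SD, set per campaign, cut at about 25% in these data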;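 note: 0% = DMSO with enzyme and 100% = buffer with substrate but no TDP2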
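System – recombinant human TDP2 · Quantity – TDP2 enzyme at 120 nM final · Doses – single concentration, 12.8 µM nominal, with 1% DMSO · Incubation – 2 h at 37 °C · Measured by – epi absorbance of p-nitrophenol freed from T5PNP by hydrolysis · Read-out – % inhibition relative to enzyme-containing and enzyme-free wells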
MBD2 DNA inh – MBD2-methylated oligo binding inhibition | TR-FRET, MBD2 binding to methylated oligonucleotide | inhibition, % at 4.4 µM | 0.31% of 370,000 active; in the data active = inhibition above about 13%
UHRF1 MBD2 ctr – blocks human UHRF1 binding to methylated DNA. Q96T88. UHRF1 binding to methylated oligo, TR-FRET. inhibition, % at 4.4 µM. 0.75% of 370,000 active; in the data active = inhibition above about 21%;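 note: UHRF1 SRA domain binding a hemimethylated CpG hairpin DNA probe; 0% = median of test compound wells and 100% = reference inhibitor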
LEDGF integ inh – blocks HIV-1 LEDGF/p75-dependent DNA integration. TR-FRET IN-LEDGF/p75 DNA integration, Eu/Cy5. inhibition, % at 3.7 µM. 0.64% of 370,000 active;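 active = inhibition above the screen-wide mean plus 3 SD, cut at about 13% in these data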;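 note: signal is the Cy5 over europium emission ratio at 671 and 618 nm; 0% = plate median of compound wells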
Rin1-Abl PPI inh – inhibitors of human Rin1-Abl protein interaction; inhibition, % at 7.35 µM; 0.4% of 360,000 active; TR-FRET Rin1/Abl binding, biochemical; P00519+Q13671; in the data active = inhibition above about 5%, passing the limit was not always enough
Rin1-Abl confirm – confirmation of inhibitors of human Rin1-Abl interaction | shares compounds with Rin1-Abl PPI inh | 49% of 1,300 active | TR-FRET Rin1-Abl binding, purified proteins | inhibition, % at 7.35 µM
GFP quencher – counter-screen for Rin1-Abl inhibitors: GFP fluorescence quenchers; shares compounds with Rin1-Abl PPI inh; inhibitors/quenchers counterscreen; inhibition, % at 6.75 µM; 8.5% of 1,300 active; AID 602125;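 note: ABL1-eGFP fusion protein alone without its partner RIN1-SBP; 0% = protein with vehicle and 100% = wells lacking protein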
GFP quench dose – quenches GFP in dose response, Rin1-Abl counter-screen. GFP fluorescence interference/quenching counterscreen. AID 602182. shares compounds with Rin1-Abl PPI inh. IC50, µM. 230 tested, under 10 active; call rule not given here;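 note: ABL1-eGFP fusion protein alone without its RIN1 binding partner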
An asterisk follows results filed as active; / = no result given. Cut-off read from the data, not from the text of the source, unless noted: active = inhibition above about 6.5%; inactive = the rest.

SMILES	TDP2 absorb	MBD2 DNA inh	UHRF1 MBD2 ctr	LEDGF integ inh	Rin1-Abl PPI inh	Rin1-Abl confirm	GFP quencher	others
COc1ccccc1CNC(=O)CSc1nnc2ccc(-c3cccnc3)nn12	-1	-6	5	0	13*	17*	-1	GFP quench dose=>68
O=C(Cc1ccccc1)Nc1nnc(-c2cccnc2)s1	1	3	-3	1	/	/	/
COC(=O)CCSCc1cn2cc(Cl)ccc2n1	8	1	1	-1	39*	44*	1	GFP quench dose=>68
CN1CCN(c2cc(-c3cc(O)c4ncccc4c3)ccn2)CC1	0	-7	-10	-3	14*	17*	10.0*
O=C(CSc1nc2[nH]ncc2c(=O)n1-c1ccccc1Br)NCc1ccco1	18	1	-1	0	5	/	/
CC(=O)c1sc(NC(=O)c2ccc(Br)o2)nc1C	-14	-2	5	0	12*	-4	1
CCOC(=O)CN1C(=O)NC2NC(=O)NC21 (configuration not stated)	3	-1	2	1	14*	18*	0	GFP quench dose=>68
CCOc1ccc(CN(C)C(=O)c2ccc(NC(=O)CC3SC(N4CCCC4)=NC3=O)cc2)cc1 (configuration not stated)	-8	0	3	0	10*	5	-2
COC(=O)[C@]12C[C@H](CC(=O)N3CCOCC3)C(=O)N(Cc3ccco3)C1=C[C@H](C(C)C)O[C@@H]2C1CC1	-7	-6	-1	7	/	/	/
O=C(CCCSc1nc2ccccc2[nH]1)N1CCN(c2ccccc2)CC1	-7	-3	-2	3	7.0*	7.1*	2
COC(=O)[C@H](C(C)C)N1Cc2nnn(Cc3ccccc3)c2-c2cc(F)ccc2S1(=O)=O	1	4	0	0	/	/	/
COc1ccc(S[C@]2(C(=O)NC3CC3)CC(=O)N[C@@H]2c2ccc(OC)cc2)cc1	0	7	0	5	/	/	/
OCCCNc1ncnc2c1ncn2[C@H]1CN(Cc2ccc(-c3ccccc3)cc2)C[C@@H](CO)O1	0	-2	0	6	19*	22*	0	GFP quench dose=>68
C=CCn1c(COc2ccc(C)cc2)nnc1SCC(=O)Nc1cc(Cl)cc(Cl)c1	-15	-5	-3	3	/	/	/
CN1c2ccc(-c3cccc(F)c3)cc2[C@H]2[C@H](CCN2S(=O)(=O)c2cccc(F)c2)[C@H]1CO	9	1	-4	0	/	/	/
CCOC(=O)c1ccc(N2N=C(C)/C(=C/C=C/c3ccco3)C2=O)cc1	4	-4	-4	10	0	/	/
CCOc1ccc(NC(=O)Nc2ccc3c(c2)nc(C)n3C)cc1	4	-1	-2	3	5.7*	11*	2
OCCCNc1ncnc2c1ncn2[C@H]1CN(Cc2cccs2)C[C@@H](CO)O1	2	0	1	-3	2	/	/
CCOCc1nnc(NC(=O)c2c(OC)cccc2OC)s1	-12	1	-1	0	22*	24*	0	GFP quench dose=>67
CCOC(=O)[C@]12CCCC=C1N(Cc1ccc(OC)cc1)C(=O)[C@@H]2CC(=O)NCCCOC	1	4	0	-5	/	/	/
CC(=O)c1ccc(NC(=O)C2(S(=O)(=O)c3ccccc3)CC2)cc1	9	-2	-1	3	10*	-2	-1
Cc1cc(=O)oc2c(C)c(OCC(=O)N3CCN(C(=O)C4COc5ccccc5O4)CC3)ccc12 (configuration not stated)	-2	-9	-2	4	10.0*	6	-2
COc1cc2nc(Nc3ccc(C)c(C)c3)nc(N)c2cc1OC	2	1	2	2	11	/	/
CCCCCCCCN1C(=O)[C@@H](CC(=O)NCc2cccc3ccccc23)C[C@@]2(C(=O)OC)C1=C[C@H](C(C)C)O[C@@H]2C1CC1	1	-3	-1	6	/	/	/
OC[C@@H]1CN(Cc2ccc(-c3ccccc3)cc2)C[C@H](n2cnc3c(NC4CCC4)ncnc32)O1	0	-2	-1	2	18*	24*	-1	GFP quench dose=>68
SMILES	TDP2 absorb	MBD2 DNA inh	UHRF1 MBD2 ctr	LEDGF integ inh	Rin1-Abl PPI inh	Rin1-Abl confirm	GFP quencher	others
O=C(Nc1ccc2c(c1)OCO2)c1ccc[n+]([O-])c1	13	1	-3	-4	5.0*	2	-2
O=C(NCCO)c1ccc2nc(-c3ccco3)c(-c3ccco3)nc2c1	47*	9	42*	77*	10.0*	4	14*
Cc1ccccc1C(=O)NNC(=O)Cc1ccccc1	-7	1	3	4	9.3*	-1	1
Cn1c(SCC(=O)NCc2ccccc2)nnc1-c1ccc(NC(=O)CCc2ccccc2)cc1	-5	4	0	0	-1	/	/
CCn1cc(C(=O)N2CCN(c3cccc(Cl)c3)CC2)c2cc(OC)c(OC)cc2c1=O	5	6	0	-1	1	/	/
CC1=C(C(=O)OC(C)C)C(c2coc3ccccc3c2=O)C2=C(CCCC2=O)N1 (configuration not stated)	-6	-1	-2	-2	-2	/	/
Cc1cccc(C(=O)N[C@@H]2CC[C@@]34CCCN3C(=O)CCC[C@H]4[C@H]2C)c1	-8	6	1	-1	/	/	/
CCc1ccc(N2C(=O)Cc3c2nc(N)c(C#N)c3N)cc1	-2	5	3	-4	-6	/	/
CCOC(=O)N1CCC(Nc2ncnc3c2cnn3-c2ccccc2)CC1	-4	3	4	-5	9.9*	2	0
CCOC(=O)CCCCCC(=O)Nc1ccc2c(c1)C(=O)N([C@H](C)CO)C[C@@H](C)[C@@H](CN(C)C(=O)CCC(F)(F)F)OCCCC[C@H](C)O2	-7	-6	3	5	51*	55*	0	GFP quench dose=>68
COC(=O)c1ccc(CSc2nnc(-c3ccncc3)o2)o1	0	4	-5	0	19*	39*	-1	GFP quench dose=>68
COC(=O)[C@]12C[C@H](CC(=O)N3CCSCC3)C(=O)N(CCc3ccc(OC)c(OC)c3)C1=C[C@H](COCc1ccccc1)O[C@@H]2C	12	4	-1	-2	/	/	/
COc1ccc(/C(C)=N\NC(=O)c2ccco2)cc1	4	0	0	0	/	/	/
C=CCN1C(=O)[C@H](CC(=O)NCC23CC4CC(CC(C4)C2)C3)[C@@]2(C(=O)OC)CCCCC=C12	-3	-2	-1	-1	/	/	/

Screening results deposited in PubChem BioAssay by The Scripps Research Institute Molecular Screening Center.
